Results as given in ChEMBL document CHEMBL5030506 (J Med Chem, 2021).
Active and inactive are the calls of the source. The calls are words filed in the database; no cut-off is given here.

Legend:
[1] = molecular target: Protein arginine N-methyltransferase 6 (Homo sapiens, UniProt Q96LA8); test: Inhibition of PRMT6 (unknown origin)
[2] = Inhibition of PRMT6 mutant 20 (unknown origin) using biotinylated H4(1 to 24) peptide as substrate preincubated for 20 mins in presence of [3H]SAM followed by substrate addition by scintillation proximity assay; set-up: species or system Homo sapiens
[3] = Inhibition of PRMT6 mutant 19 (unknown origin) using biotinylated H4(1 to 24) peptide as substrate preincubated for 20 mins in presence of [3H]SAM followed by substrate addition by scintillation proximity assay; set-up: species or system Homo sapiens
[4] = Inhibition of PRMT6 mutant 17 (unknown origin) using biotinylated H4(1 to 24) peptide as substrate preincubated for 20 mins in presence of [3H]SAM followed by substrate addition by scintillation proximity assay; set-up: species or system Homo sapiens
[5] = molecular target: Histone-lysine N-methyltransferase KMT5C (Homo sapiens) (UniProt Q86Y97); test: Inhibition of SUV420H2 (unknown origin) at 1 to 10 uM; details: dose 1-10 µM
Procedure, shortened: (§1)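 Part of a 33-methyltransferase selectivity panel covering 8 PRMTs, 21 PKMTs, 3 DNMTs and 1 RNA methyltransferase. Each compound was tested at 1 μM and at 10 μM, with n = 3.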

[6] = molecular target: Histone-lysine N-methyltransferase SUV39H2 (Homo sapiens) (UniProt Q9H5I1); test: Inhibition of SUV39H2 (unknown origin) at 1 to 10 uM; details: dose 1-10 µM; procedure, shortened: as §1
Chain of Histone-lysine N-methyltransferase SUV39H2 (Homo sapiens) (Q9H5I1 whole entry): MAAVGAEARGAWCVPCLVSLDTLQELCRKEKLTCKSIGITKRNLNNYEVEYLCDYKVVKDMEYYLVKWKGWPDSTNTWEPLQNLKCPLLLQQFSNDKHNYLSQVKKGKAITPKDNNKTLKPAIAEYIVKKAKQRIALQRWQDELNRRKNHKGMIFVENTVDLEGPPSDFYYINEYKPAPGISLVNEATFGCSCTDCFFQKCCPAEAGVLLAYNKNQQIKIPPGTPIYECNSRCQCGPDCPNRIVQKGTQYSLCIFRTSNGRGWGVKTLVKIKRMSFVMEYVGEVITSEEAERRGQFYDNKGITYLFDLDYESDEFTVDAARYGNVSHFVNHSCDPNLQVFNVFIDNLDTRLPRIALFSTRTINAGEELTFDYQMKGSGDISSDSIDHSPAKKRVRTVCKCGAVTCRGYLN

[7] = molecular target: Histone-lysine N-methyltransferase KMT5B (Homo sapiens) (UniProt Q4FZB7); test: Inhibition of SUV420H1 (unknown origin) at 1 to 10 uM; details: dose 1-10 µM; procedure, shortened: as §1
[8] = molecular target: Histone-lysine N-methyltransferase SUV39H1 (Homo sapiens) (UniProt O43463); test: Inhibition of SUV39H1 (unknown origin) at 1 to 10 uM; details: dose 1-10 µM; procedure, shortened: as §1
Chain of Histone-lysine N-methyltransferase SUV39H1 (Homo sapiens) (O43463 whole entry): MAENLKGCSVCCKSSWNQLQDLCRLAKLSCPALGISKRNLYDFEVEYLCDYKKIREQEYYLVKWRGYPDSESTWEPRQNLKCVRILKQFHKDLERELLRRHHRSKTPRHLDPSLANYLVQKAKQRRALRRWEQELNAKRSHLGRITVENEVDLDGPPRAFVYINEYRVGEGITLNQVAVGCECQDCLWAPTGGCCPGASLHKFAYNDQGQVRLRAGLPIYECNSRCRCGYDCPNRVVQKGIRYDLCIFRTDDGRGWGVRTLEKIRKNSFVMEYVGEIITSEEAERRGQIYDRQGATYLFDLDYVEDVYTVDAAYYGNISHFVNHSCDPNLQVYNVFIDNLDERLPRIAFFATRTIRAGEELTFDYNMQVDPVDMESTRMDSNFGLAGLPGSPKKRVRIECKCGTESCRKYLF

[9] = molecular target: Histone-lysine N-methyltransferase SETDB1 (Homo sapiens) (UniProt Q15047); test: Inhibition of SETDB1 (unknown origin) at 1 to 10 uM; details: dose 1-10 µM; procedure, shortened: as §1
[10] = molecular target: Histone-lysine N-methyltransferase EHMT2 (Homo sapiens) (UniProt Q96KQ7); test: Inhibition of G9a (unknown origin) at 1 to 10 uM; details: dose 1-10 µM; procedure, shortened: as §1
[11] = molecular target: Histone-lysine N-methyltransferase EHMT1 (Homo sapiens) (UniProt Q9H9B1); test: Inhibition of GLP (unknown origin) at 1 to 10 uM; details: dose 1-10 µM; procedure, shortened: as §1
[12] = molecular target: Protein arginine N-methyltransferase 8 (Homo sapiens) (UniProt Q9NR22); test: Inhibition of PRMT8 (unknown origin) at 1 to 10 uM; details: dose 1-10 µM; procedure, shortened: as §1
[13] = molecular target: Protein arginine N-methyltransferase 5 (Homo sapiens) (UniProt O14744); test: Inhibition of PRMT5 (unknown origin) at 1 to 10 uM; details: dose 1-10 µM; procedure, shortened: as §1
Chain of Protein arginine N-methyltransferase 5 (Homo sapiens) (O14744 whole entry): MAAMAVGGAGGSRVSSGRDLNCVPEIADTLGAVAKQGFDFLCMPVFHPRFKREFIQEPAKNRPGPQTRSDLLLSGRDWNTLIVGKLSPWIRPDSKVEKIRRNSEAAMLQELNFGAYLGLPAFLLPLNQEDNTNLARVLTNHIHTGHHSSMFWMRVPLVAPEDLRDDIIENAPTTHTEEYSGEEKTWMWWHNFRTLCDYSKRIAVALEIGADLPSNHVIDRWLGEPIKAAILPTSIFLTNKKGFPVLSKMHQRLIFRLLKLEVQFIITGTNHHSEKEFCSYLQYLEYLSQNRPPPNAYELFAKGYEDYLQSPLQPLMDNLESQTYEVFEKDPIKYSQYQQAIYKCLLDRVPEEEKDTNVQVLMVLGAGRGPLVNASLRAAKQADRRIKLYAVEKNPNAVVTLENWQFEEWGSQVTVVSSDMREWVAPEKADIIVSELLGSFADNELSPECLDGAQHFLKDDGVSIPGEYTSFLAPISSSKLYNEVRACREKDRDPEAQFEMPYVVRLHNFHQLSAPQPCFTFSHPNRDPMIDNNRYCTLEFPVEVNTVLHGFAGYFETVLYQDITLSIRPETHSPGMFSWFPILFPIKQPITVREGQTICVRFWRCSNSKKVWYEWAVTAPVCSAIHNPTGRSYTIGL

[14] = molecular target: Protein arginine N-methyltransferase 7 (Homo sapiens) (UniProt Q9NVM4); test: Inhibition of PRMT7 (unknown origin) at 1 to 10 uM; details: dose 1-10 µM; procedure, shortened: as §1
Chain of Protein arginine N-methyltransferase 7 (Homo sapiens) (Q9NVM4 whole entry): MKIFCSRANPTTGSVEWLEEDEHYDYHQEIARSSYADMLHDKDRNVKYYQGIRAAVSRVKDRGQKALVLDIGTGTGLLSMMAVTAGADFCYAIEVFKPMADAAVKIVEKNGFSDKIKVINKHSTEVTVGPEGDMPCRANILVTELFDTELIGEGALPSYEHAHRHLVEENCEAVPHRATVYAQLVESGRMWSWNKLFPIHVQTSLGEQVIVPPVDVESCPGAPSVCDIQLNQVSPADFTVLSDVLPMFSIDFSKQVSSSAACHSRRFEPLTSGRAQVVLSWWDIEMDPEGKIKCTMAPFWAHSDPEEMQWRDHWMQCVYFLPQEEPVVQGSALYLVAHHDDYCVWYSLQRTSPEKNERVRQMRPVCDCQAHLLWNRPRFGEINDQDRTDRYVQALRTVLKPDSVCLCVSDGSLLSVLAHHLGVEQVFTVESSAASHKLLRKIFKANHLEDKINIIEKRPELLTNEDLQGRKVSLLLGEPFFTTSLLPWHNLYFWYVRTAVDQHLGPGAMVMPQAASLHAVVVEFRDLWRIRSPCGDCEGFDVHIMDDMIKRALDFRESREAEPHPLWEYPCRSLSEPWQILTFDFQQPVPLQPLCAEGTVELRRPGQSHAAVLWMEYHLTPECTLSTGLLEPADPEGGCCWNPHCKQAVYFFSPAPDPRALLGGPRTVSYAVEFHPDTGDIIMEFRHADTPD

[15] = molecular target: Histone-arginine methyltransferase CARM1 (Homo sapiens) (UniProt Q86X55); test: Inhibition of PRMT4 (unknown origin) at 1 to 10 uM; details: dose 1-10 µM; procedure, shortened: as §1
[16] = molecular target: Protein arginine N-methyltransferase 3 (Homo sapiens) (UniProt O60678); test: Inhibition of PRMT3 (unknown origin) at 1 to 10 uM; details: dose 1-10 µM; procedure, shortened: as §1
[17] = molecular target: Protein arginine N-methyltransferase 1 (Homo sapiens) (UniProt Q99873); test: Inhibition of PRMT1 (unknown origin) at 1 to 10 uM; details: dose 1-10 µM; procedure, shortened: as §1
Chain of Protein arginine N-methyltransferase 1 (Homo sapiens) (Q99873 whole entry, looked up): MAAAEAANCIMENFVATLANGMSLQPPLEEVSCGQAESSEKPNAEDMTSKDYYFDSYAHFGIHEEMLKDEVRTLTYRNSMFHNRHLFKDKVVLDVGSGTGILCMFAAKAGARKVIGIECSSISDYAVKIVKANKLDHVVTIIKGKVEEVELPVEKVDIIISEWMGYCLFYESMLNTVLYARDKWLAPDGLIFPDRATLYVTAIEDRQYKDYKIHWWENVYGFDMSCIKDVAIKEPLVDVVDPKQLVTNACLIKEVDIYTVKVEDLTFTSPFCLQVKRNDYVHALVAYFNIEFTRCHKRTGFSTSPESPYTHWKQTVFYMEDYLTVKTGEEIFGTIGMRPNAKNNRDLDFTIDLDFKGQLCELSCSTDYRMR

[18] = molecular target: Histone-lysine N-methyltransferase SETD7 (Homo sapiens) (UniProt Q8WTS6); test: Inhibition of SETD7 (unknown origin) at 1 to 10 uM; details: dose 1-10 µM; procedure, shortened: as §1
Chain of Histone-lysine N-methyltransferase SETD7 (Homo sapiens) (Q8WTS6 whole entry): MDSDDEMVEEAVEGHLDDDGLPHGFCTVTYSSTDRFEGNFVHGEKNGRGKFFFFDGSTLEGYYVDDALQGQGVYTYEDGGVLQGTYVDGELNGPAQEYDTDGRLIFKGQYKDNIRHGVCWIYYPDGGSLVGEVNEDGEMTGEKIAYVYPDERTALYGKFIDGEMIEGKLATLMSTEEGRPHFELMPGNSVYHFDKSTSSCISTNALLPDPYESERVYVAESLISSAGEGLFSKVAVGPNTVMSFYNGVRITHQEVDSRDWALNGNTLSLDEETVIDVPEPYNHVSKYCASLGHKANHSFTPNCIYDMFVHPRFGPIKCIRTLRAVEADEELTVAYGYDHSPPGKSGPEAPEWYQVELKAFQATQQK

[19] = molecular target: N-lysine methyltransferase KMT5A (Homo sapiens) (UniProt Q9NQR1); test: Inhibition of SETD8 (unknown origin) at 1 to 10 uM; details: dose 1-10 µM; procedure, shortened: as §1
[20] = molecular target: Histone-lysine N-methyltransferase 2A (Homo sapiens) (UniProt Q03164); test: Inhibition of MLL1 (unknown origin) at 1 to 10 uM; details: dose 1-10 µM; procedure, shortened: as §1
[21] = molecular target: Histone-lysine N-methyltransferase 2C (Homo sapiens) (UniProt Q8NEZ4); test: Inhibition of MLL3 (unknown origin) at 1 to 10 uM; details: dose 1-10 µM; procedure, shortened: as §1
[22] = molecular target: Histone-lysine N-methyltransferase PRDM9 (Homo sapiens) (UniProt Q9NQV7); test: Inhibition of PRDM9 (unknown origin) at 1 to 10 uM; details: dose 1-10 µM; procedure, shortened: as §1
Chain of Histone-lysine N-methyltransferase PRDM9 (Homo sapiens) (Q9NQV7 whole entry): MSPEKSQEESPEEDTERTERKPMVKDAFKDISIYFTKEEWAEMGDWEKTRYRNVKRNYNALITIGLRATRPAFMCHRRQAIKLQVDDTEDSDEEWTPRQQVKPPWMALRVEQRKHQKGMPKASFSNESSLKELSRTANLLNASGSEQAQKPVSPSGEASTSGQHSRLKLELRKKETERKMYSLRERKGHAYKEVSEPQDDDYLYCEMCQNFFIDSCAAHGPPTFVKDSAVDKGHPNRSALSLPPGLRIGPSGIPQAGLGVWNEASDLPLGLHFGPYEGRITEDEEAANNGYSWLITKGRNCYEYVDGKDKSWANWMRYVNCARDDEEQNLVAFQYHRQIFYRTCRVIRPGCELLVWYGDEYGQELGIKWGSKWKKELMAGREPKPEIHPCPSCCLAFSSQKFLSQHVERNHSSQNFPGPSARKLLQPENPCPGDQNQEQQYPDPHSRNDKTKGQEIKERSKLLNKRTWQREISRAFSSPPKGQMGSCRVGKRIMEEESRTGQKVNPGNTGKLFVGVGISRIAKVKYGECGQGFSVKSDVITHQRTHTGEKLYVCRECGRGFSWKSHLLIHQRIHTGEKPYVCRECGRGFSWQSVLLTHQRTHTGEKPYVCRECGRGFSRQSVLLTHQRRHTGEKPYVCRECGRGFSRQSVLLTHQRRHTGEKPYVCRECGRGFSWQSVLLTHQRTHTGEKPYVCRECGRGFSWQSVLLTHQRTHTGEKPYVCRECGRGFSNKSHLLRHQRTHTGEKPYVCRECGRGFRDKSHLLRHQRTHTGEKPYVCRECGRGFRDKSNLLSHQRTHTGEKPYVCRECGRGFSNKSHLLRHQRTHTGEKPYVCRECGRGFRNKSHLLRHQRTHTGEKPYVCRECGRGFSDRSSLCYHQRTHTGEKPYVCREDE

[23] = molecular target: Histone-lysine N-methyltransferase EZH2 (Homo sapiens) (UniProt Q15910); test: Inhibition of PRC2 (unknown origin) at 1 to 10 uM; details: dose 1-10 µM; procedure, shortened: as §1
[24] = molecular target: Histone-lysine N-methyltransferase SETD2 (Homo sapiens) (UniProt Q9BYW2); test: Inhibition of SETD2 (unknown origin) at 1 to 10 uM; details: dose 1-10 µM; procedure, shortened: as §1
[25] = molecular target: N-lysine methyltransferase SMYD2 (Homo sapiens) (UniProt Q9NRG4); test: Inhibition of SMYD2 (unknown origin) at 1 to 10 uM; details: dose 1-10 µM; procedure, shortened: as §1
[26] = molecular target: Histone-lysine N-methyltransferase SMYD3 (Homo sapiens) (UniProt Q9H7B4); test: Inhibition of SMYD3 (unknown origin) at 1 to 10 uM; details: dose 1-10 µM; procedure, shortened: as §1
[27] = molecular target: RNA 5'-monophosphate methyltransferase (Homo sapiens) (UniProt Q7Z5W3); test: Inhibition of BCDIN3D (unknown origin) at 1 to 10 uM; details: dose 1-10 µM; procedure, shortened: as §1
Chain of RNA 5'-monophosphate methyltransferase (Homo sapiens) (Q7Z5W3 whole entry): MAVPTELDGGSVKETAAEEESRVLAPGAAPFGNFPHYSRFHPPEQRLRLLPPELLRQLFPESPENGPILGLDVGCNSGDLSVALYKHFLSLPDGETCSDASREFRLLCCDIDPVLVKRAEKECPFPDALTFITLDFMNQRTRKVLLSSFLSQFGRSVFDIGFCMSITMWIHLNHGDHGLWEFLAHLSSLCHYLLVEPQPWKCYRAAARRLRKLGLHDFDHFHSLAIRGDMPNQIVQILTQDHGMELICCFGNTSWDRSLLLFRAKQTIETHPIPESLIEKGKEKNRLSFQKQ

[28] = molecular target: DNA (cytosine-5)-methyltransferase 1 (Homo sapiens) (UniProt P26358); test: Inhibition of DNMT1 (unknown origin) at 1 to 10 uM; details: dose 1-10 µM; procedure, shortened: as §1
[29] = molecular target: DNA (cytosine-5)-methyltransferase 3A (Homo sapiens) (UniProt Q9Y6K1); test: Inhibition of DNMT3A (unknown origin) at 1 to 10 uM; details: dose 1-10 µM; procedure, shortened: as §1
[30] = molecular target: DNA (cytosine-5)-methyltransferase 3B (Homo sapiens) (UniProt Q9UBC3); test: Inhibition of DNMT3B (unknown origin) at 1 to 10 uM; details: dose 1-10 µM; procedure, shortened: as §1
[31] = molecular target: Histone-lysine N-methyltransferase, H3 lysine-79 specific (Homo sapiens) (UniProt Q8TEK3); test: Inhibition of DOT1L (unknown origin) at 1 to 10 uM; details: dose 1-10 µM; procedure, shortened: as §1
[32] = molecular target: Histone-lysine N-methyltransferase ASH1L (Homo sapiens) (UniProt Q9NR48); test: Inhibition of ASH1L (unknown origin) at 1 to 10 uM; details: dose 1-10 µM; procedure, shortened: as §1
[33] = molecular target: Histone-lysine N-methyltransferase, H3 lysine-36 specific (Homo sapiens) (UniProt Q96L73); test: Inhibition of NSD1 (unknown origin) at 1 to 10 uM; details: dose 1-10 µM; procedure, shortened: as §1
[34] = molecular target: Histone-lysine N-methyltransferase NSD2 (Homo sapiens) (UniProt O96028); test: Inhibition of NSD2 (unknown origin) at 1 to 10 uM; details: dose 1-10 µM; procedure, shortened: as §1
[35] = molecular target: Histone-lysine N-methyltransferase NSD3 (Homo sapiens) (UniProt Q9BZ95); test: Inhibition of NSD3 (unknown origin) at 1 to 10 uM; details: dose 1-10 µM; procedure, shortened: as §1
PNT2 = test: Cytotoxicity against PNT2 cells at up to 10 uM measured after 3 days by CCK8 assay; format: cell-based; details: human, pnt2, 72 h, time 3 day
Procedure, shortened: (§2)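 Cells (1 × 10^4 per well) were seeded and, after 24 h, exposed for 3 days to serially diluted compound starting at 10 μM. CCK-8 (WST-8) reagent was then added for 4 h at 37 °C, and absorbance was read at 450 nm. Values are the average ± SD of three replicate experiments.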

MCF7 = test: Cytotoxicity against MCF7 cells at up to 10 uM measured after 3 days by CCK8 assay; format: cell-based; details: human, mcf7, 72 h, time 3 day; procedure, shortened: as §2
[36] = molecular target: Protein arginine N-methyltransferase 9 (Homo sapiens) (UniProt Q6P2P2); test: Inhibition of PRMT9 (unknown origin) at 1 to 10 uM; details: dose 1-10 µM
Chain of Protein arginine N-methyltransferase 9 (Homo sapiens) (Q6P2P2 whole entry, looked up): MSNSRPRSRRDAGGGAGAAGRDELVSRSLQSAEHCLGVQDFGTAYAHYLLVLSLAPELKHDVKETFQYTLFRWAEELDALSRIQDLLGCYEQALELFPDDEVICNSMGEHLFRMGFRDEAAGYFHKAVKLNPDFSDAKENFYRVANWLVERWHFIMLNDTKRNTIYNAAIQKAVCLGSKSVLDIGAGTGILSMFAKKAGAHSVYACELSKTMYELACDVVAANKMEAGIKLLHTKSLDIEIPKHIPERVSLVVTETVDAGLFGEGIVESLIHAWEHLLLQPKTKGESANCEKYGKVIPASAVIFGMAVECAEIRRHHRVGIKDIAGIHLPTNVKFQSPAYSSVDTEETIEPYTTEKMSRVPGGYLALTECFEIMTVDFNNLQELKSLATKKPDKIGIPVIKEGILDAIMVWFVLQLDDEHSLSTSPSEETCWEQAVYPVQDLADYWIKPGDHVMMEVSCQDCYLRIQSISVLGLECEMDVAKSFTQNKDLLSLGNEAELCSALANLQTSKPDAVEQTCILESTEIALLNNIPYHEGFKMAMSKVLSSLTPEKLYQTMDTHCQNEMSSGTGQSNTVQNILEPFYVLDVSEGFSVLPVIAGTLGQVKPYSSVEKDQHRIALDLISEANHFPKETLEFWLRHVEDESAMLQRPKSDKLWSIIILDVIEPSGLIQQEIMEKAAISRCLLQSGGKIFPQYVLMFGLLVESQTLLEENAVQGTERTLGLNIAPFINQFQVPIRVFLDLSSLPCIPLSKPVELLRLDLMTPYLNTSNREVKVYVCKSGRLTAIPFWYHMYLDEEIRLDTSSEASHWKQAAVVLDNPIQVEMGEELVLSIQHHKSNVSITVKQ

HEK-293T [37] = test: Cytotoxicity against HEK293T cells at 30 uM measured after 20 hrs by Western blot analysis; details: human
HEK293T [38] = test: Inhibition of FLAG-tagged PRMT6 V86K/D88A mutant (unknown origin) expressed in HEK293T assessed as reduction in H3R2me2a level measured after 20 hrs by SDS gel electrophoresis relative to control; format: cell-based; details: Homo sapiens
Procedure, shortened: (§3)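 HEK293T cells were grown in DMEM with 10% FBS and penicillin/streptomycin. The next day they were transfected with FLAG-PRMT6 or the V86K/D88A mutant (1 μg DNA per well). After 4 h, medium was replaced with titrated compound for 20 h. Cells were lysed in benzonase-containing buffer, SDS was added to 1%, and lysates were western blotted for H3R2me2a or H4R3me2a, total H3/H4 and FLAG, with infrared detection at 800/700 nm.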

HEK293T [39] = test: Inhibition of FLAG-tagged PRMT6 V86K/D88A mutant (unknown origin) expressed in HEK293T assessed as reduction in H4R3me2a level measured after 20 hrs by SDS gel electrophoresis relative to control; format: cell-based; details: Homo sapiens; procedure, shortened: as §3
HEK-293T [40] = test: Cytotoxicity against HEK293T cells at up to 10 uM measured after 3 days by CCK8 assay; format: cell-based; details: human, 72 h, time 3 day; procedure, shortened: as §2

inhibition [5] | inhibition [6] | inhibition [7] | inhibition [8] | inhibition [9] | inhibition [10] | inhibition [11] | inhibition [12] | inhibition [13] | inhibition [14] | inhibition [15] | inhibition [16] | inhibition [17] | inhibition [18] | inhibition [19] | inhibition [20] | inhibition [21] | inhibition [22] | inhibition [23] | inhibition [24] | Structure (SMILES) | further results
 |  |  |  |  |  |  |  |  |  |  |  |  |  |  |  |  |  |  |  | CNCCN1CCC(OCc2ccccc2)CC1 | IC50 [1]: 0.034 µM
 |  |  |  |  |  |  |  |  |  |  |  |  |  |  |  |  |  |  |  | Cc1ccc2c(c1)[C@@H](c1ccc(F)cc1)N(C(=O)c1ccc(Br)o1)CC(=O)N2 | IC50 [2]: 41 µM; IC50 [3]: 17 µM; IC50 [4]: 46 µM
inactive | inactive | inactive | inactive | inactive | inactive | inactive | inactive | inactive | inactive | inactive | inactive | inactive | inactive | inactive | inactive | inactive | inactive | inactive | inactive | Cc1cc(C)cc([C@H]2c3cc(C)ccc3NC(=O)CN2C(=O)c2ccc(Br)s2)c1 | inhibition [25]: inactive; inhibition [26]: inactive; inhibition [27]: inactive; inhibition [28]: inactive; inhibition [29]: inactive; inhibition [30]: inactive; inhibition [31]: inactive; inhibition [32]: inactive; inhibition [33]: inactive; inhibition [34]: inactive; inhibition [35]: inactive; Activity (PNT2): Non-Toxic; Activity (MCF7): Non-Toxic; inhibition [36]: inactive; Activity (HEK-293T [37]): Toxic
inactive | inactive | inactive | inactive | inactive | inactive | inactive | inactive | inactive | inactive | inactive | inactive | inactive | inactive | inactive | inactive | inactive | inactive | inactive | inactive | Cc1cc(C)cc([C@@H]2c3cc(C)ccc3NC(=O)CN2C(=O)c2ccc(Br)s2)c1 | inhibition [25]: inactive; inhibition [26]: inactive; inhibition [27]: inactive; inhibition [28]: inactive; inhibition [29]: inactive; inhibition [30]: inactive; inhibition [31]: inactive; inhibition [32]: inactive; inhibition [33]: inactive; inhibition [34]: inactive; inhibition [35]: inactive; inhibition (HEK293T [38]): 100%; inhibition (HEK293T [39]): 100%; Activity (HEK-293T [40]): Non-Toxic; Activity (PNT2): Non-Toxic; Activity (MCF7): Non-Toxic; inhibition [36]: inactive
